Results taken from ChEMBL document CHEMBL2029254, “Use of libraries to access new chemical space: applications to CRTH2” (Bioorg Med Chem Lett, 2012).

Experiments:
[1] = molecular target: T1, Prostaglandin D2 receptor 2 (Homo sapiens) (UniProt Q9Y5Y4); assay: Displacement of [3H]PGD2 from human CRTH2 receptor expressed in CHO cell membrane at 2.8 uM after 120 mins by scintillation counting; type: cell membranes
T1 sequence (whole entry): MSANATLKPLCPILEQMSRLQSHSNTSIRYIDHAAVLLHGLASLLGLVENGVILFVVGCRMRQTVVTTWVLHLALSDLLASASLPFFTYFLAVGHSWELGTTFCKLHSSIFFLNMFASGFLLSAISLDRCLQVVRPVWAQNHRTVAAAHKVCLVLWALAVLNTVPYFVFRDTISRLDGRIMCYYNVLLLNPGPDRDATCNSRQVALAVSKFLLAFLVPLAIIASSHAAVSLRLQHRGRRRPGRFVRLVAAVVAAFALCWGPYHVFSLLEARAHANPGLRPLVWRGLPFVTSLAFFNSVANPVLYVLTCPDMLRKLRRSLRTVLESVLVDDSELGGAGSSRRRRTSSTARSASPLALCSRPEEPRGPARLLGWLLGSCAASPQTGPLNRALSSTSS

[2] = molecular target: T2, Prostaglandin D2 receptor 2 (Homo sapiens, UniProt Q9Y5Y4); assay: Displacement of [3H]PGD2 from human CRTH2 receptor expressed in CHO cell membrane after 120 mins by scintillation counting; type: cell membranes
T2 sequence (Q9Y5Y4 whole entry): T1 sequence (whole entry)
In short: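 Ki derived from the displacement IC50 by the Cheng–Prusoff relationship, using the KD and radioligand concentration supplied by the analyser. Values are geometric means of three or more independent determinations.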

Row | SMILES | inhibition [1] | Ki [2]
1 | CCc1nn(Cc2cc(Cl)ccc2Cl)c(CC)c1CC(=O)O | > 40% | 623 nM
2 | CCc1nn(CC(=O)O)c(CC)c1Cc1ccc2ccccc2c1 | > 40% | 631 nM
3 | CCc1nn(Cc2cccc(Br)c2)c(CC)c1CC(=O)O | > 40% | 563 nM
4 | O=C(O)Cn1cnc2c1CCN(C(=O)c1csc(-c3ccccc3)n1)C2 | > 40% | 752 nM

The remaining lines, values ahead:

Row | inhibition [1] | Ki [2] | SMILES
5 | > 40% | 247 nM | O=C(O)COc1ccccc1COc1ccc(Cl)cc1-c1ccno1
6 | > 40% | 591 nM | O=C(O)COc1ccccc1COc1ccc(F)cc1C1CC1
7 | > 40% | 520 nM | Cc1ccc(Cl)cc1OCc1ccccc1OCC(=O)O
8 | > 40% | 574 nM | CCc1nn(Cc2ccc3ccccc3c2)c(CC)c1CC(=O)O
9 | > 40% | 333 nM | CCCNC(=O)c1ccccc1OCc1cccc(C)c1OCC(=O)O
10 | > 40% | 492 nM | Cc1ccc2cccc(OCc3ccccc3OCC(=O)O)c2n1
